The record followed here is ChEMBL document CHEMBL1138638, “Azepinone as a conformational constraint in the design of kappa-opioid receptor agonists” (Bioorg Med Chem Lett, 2004).

A value given as a limit tells only on which side of the number the result lay.

In test [1] the test system is Mus musculus. Put plainly: Effective dose required to induce sedation was determined in mouse when administered orally. The format is functional. Conditions: po. The method, boiled down:
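Mice placed on a raised plastic platform (11 × 7.5 × 3 cm). Latency to step fully off the platform was timed before oral dosing (baseline sedation latency) and 30 min after. ED50 reported with range in parentheses.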

In test [2] the test system is Mus musculus. As to the kind of experiment: Effective dose required to inhibit acetic acid induced writhing in mouse when administered orally. Type of test: functional. Conditions: po. Summed up:
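Mice dosed orally with vehicle or test agent; 15 min later given 0.6% acetic acid intraperitoneally. Writhes counted over a 10 min period starting 5 min after the acid injection. ED50 reported with range in parentheses.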
For orientation: Writhing tests count abdominal constrictions after an irritant is injected.

Test [3] relates to Rattus norvegicus. As to the kind of experiment: Effective dose required to inhibit formalin induced flinching in rat as a measure of antinociception activity when administered orally. Conditions: po. Type of test: functional.
The species named for test [4] is Rattus norvegicus. Put plainly: Percent inhibition of rotarod performance based on the comparison of baseline and post-treatment rotarod latencies. The format is functional.
Test [5] has as its target T1, Delta-type opioid receptor (Homo sapiens, UniProt P41143). Put plainly: Binding affinity for human Delta opioid receptor.
Test [6] addresses T2, Kappa-type opioid receptor (Homo sapiens, UniProt P41145). As to the kind of experiment: Binding affinity for human Opioid receptor kappa 1.
The target in test [7] is T3, Mu-type opioid receptor (Homo sapiens, UniProt P35372). As to the kind of experiment: Binding affinity for human Mu opioid receptor.
T3 sequence (P35372 whole entry): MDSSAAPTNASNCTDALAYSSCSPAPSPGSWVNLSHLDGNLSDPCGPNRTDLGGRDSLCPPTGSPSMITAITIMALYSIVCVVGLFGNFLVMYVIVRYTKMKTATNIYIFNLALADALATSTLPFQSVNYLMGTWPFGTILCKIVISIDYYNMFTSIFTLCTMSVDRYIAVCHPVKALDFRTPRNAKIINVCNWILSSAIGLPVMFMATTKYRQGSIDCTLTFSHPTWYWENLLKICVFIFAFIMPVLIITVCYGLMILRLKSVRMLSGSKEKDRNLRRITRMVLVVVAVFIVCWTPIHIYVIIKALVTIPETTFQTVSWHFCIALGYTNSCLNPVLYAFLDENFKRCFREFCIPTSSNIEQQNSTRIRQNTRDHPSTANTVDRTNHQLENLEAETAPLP
In test [8] the target is T3, Mu-type opioid receptor. As to the kind of experiment: Inhibition percent of compound towards human Mu opioid receptor. Details: concentration or dose not given beside the values. Conditions: concentration not given here.
The target in test [9] is T2, Kappa-type opioid receptor. Put plainly: Binding affinity for human Kappa opioid receptor.
Test [10] has as its target T1, Delta-type opioid receptor. Put plainly: Inhibition percent of compound towards human Delta opioid receptor. The following applies: concentration not given here. Details: concentration or dose not given beside the values.
Test [11] has as its target Opioid receptors; mu & kappa (Homo sapiens) (UniProt P41145+P35372). As to the kind of experiment: Selectivity for kappa opioid receptor over mu opioid receptor. Type of test: protein assay.
In test [12] the target is Opioid receptors; delta & kappa (Homo sapiens) (UniProt P41145+P41143). Put plainly: Selectivity for kappa opioid receptor over delta opioid receptor. Type of test: protein assay.
Opioid receptors; delta & kappa (Homo sapiens), sequence (P41143 whole entry, looked up): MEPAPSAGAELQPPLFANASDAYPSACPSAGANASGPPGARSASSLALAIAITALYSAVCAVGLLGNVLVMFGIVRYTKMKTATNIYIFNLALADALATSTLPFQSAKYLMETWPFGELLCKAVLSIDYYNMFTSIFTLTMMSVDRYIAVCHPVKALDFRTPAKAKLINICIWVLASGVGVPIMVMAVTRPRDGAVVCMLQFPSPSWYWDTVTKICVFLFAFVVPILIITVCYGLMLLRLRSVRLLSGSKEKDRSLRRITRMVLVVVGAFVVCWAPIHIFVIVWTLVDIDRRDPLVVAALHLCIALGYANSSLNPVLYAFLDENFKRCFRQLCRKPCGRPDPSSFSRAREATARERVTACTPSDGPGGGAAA
Opioid receptors; delta & kappa (Homo sapiens), sequence (P41145 whole entry, looked up): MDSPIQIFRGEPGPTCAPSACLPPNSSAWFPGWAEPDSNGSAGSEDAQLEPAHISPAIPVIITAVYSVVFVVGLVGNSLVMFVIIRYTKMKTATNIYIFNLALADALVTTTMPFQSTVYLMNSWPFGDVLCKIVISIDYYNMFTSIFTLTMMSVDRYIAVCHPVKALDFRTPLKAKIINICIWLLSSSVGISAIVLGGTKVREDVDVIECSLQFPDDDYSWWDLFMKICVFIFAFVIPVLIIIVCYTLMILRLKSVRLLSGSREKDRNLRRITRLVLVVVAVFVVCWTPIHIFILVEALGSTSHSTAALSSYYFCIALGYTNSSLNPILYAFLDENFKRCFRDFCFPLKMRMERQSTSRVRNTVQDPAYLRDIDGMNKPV

T1 sequence (P41143 whole entry): as the sequence (P41143 whole entry, looked up) above
T2 sequence (P41145 whole entry): as the sequence (P41145 whole entry, looked up) above
Opioid receptors; mu & kappa (Homo sapiens), sequence (P35372 whole entry, looked up): as the sequence (P35372 whole entry) above
Opioid receptors; mu & kappa (Homo sapiens), sequence (P41145 whole entry, looked up): as the sequence (P41145 whole entry, looked up) above

For the compound `O=C1C(c2ccc(Cl)c(Cl)c2)CC=CCN1C(CN1CCCC1)c1ccccc1` (stereo not drawn), the ED50 – broadly, the midpoint of the dose-response relation – in the test with Mus musculus [1] came out at 48 mg/kg; with Mus musculus [2], 1.6 mg/kg; in the test on Rattus norvegicus [3], 2.7 mg/kg. The Inhibition – broadly, how much of the control response was suppressed – in the test listed under Rattus norvegicus [4] was determined as 54%. For the same compound, the Ki (in general, a dissociation constant, usually derived from enzyme kinetics or from competition with a known ligand) in [5] turned out to be 370 nM; in test [6] it was 0.34 nM; on Mu-type opioid receptor [7] it was 1000 nM.
In the case of `O=C1C(c2ccc(C(F)(F)F)cc2)CC=CCN1C(CN1CCCC1)c1ccccc1` (stereo not drawn), the inhibition (usually the relative decrease from the control value, in per cent) against Mu-type opioid receptor [8] was below 60%. The inhibition constant Ki was 1000 nM in test [5] and 0.72 nM in [9].
As to `O=C1[C@@H](c2ccc(Cl)cc2)CC=CCN1C(CN1CCCC1)c1ccccc1` (stereo partly drawn), the inhibition (in test [10]; against Mu-type opioid receptor [8]) was below 60% each time. In addition, in test [9], the Ki amounted to 35 nM.
`COc1ccc([C@H]2CC=CCN(C(CN3CCCC3)c3ccccc3)C2=O)cc1` (stereo partly drawn): the inhibition (in test [10]; at Mu-type opioid receptor [8]) was below 60% each time. The affinity in test [9] corresponds to a Ki of 800 nM.
`O=C1[C@@H](c2ccc(Cl)c(Cl)c2)CC=CCN1C(CN1CCCC1)c1ccccc1` (stereo partly drawn): the inhibition (in test [10]; on Mu-type opioid receptor [8]) was below 60% throughout. For the same compound, in test [6], the Ki was determined as 17 nM.
`COc1ccc(C2CC=CCN(C(CN3CCCC3)c3ccccc3)C2=O)cc1` (stereo not drawn): the inhibition (in test [10]; against Mu-type opioid receptor [8]) was below 60% throughout. Besides, in test [9], the Ki is 22 nM.
As for `O=C1[C@H](c2ccc(Cl)c(Cl)c2)CC=CCN1[C@H](CN1CC[C@H](O)C1)c1ccccc1`, the Selectivity in test [11] and in test [12] was 1000 each time. Besides, in test [9], the Ki came out at 0.2 nM.
On to `O=C1C(Oc2ccc(Cl)c(Cl)c2)CC=CCN1C(CN1CCCC1)c1ccccc1` (stereo not drawn), for which the inhibition (in test [10]; against Mu-type opioid receptor [8]) was below 60% throughout. In addition, in [9], the Ki amounted to 2.6 nM.
In the test with Mus musculus [1], `CN(C(=O)Cc1ccc(Cl)c(Cl)c1)C(CN1CCCC1)c1ccccc1` (stereo not drawn) showed an ED50 of 7.5 mg/kg.
For `O=C1C(c2cccc(S(=O)(=O)N3CCCC3)c2)CC=CCN1C(CN1CCCC1)c1ccccc1` (stereo not drawn), the inhibition (in test [10]; against Mu-type opioid receptor [8]) was below 60% throughout. In test [9], this compound gave a Ki of 1900 nM.
In the case of `O=C1[C@H](c2ccc(Cl)c(Cl)c2)CC=CCN1[C@H](CN1CCCC1)c1ccccc1`, the Selectivity in test [11] and in [12] was 1000 each time. The Ki in [9] amounted to 12 nM.
Consider `O=C1C(c2ccc(Cl)cc2)CC=CCN1C(CN1CCCC1)c1ccccc1` (stereo not drawn), for which the inhibition (in [10]; at Mu-type opioid receptor [8]) was below 60% in each case. In addition, in test [6], the affinity, expressed as Ki, was 2 nM.
